# Laboratory results as given in ChEMBL document CHEMBL1125592, “Calcium channel blocking and positive inotropic activities of ethyl 5-cyano-1,4-dihydro-6-methyl-2-[(phenylsulfonyl)methyl]-4-aryl-3- pyridine-carboxylate and analogues. Synthesis and structure-activity relationships” (J Med Chem, 1991).
# What was measured:
# Oryctolagus cuniculus [1] = organism: Oryctolagus cuniculus; assay: Vasoconstrictor effect at a concentration of 10e-5 M using nondepolarized isolated rings from rabbit.; assay type: functional
# Oryctolagus cuniculus [2] = organism: Oryctolagus cuniculus; assay: Vasoconstrictor effect at a concentration of 10e-9 M using nondepolarized isolated rings from rabbit.; assay type: functional
# Oryctolagus cuniculus [3] = organism: Oryctolagus cuniculus; assay: Vasoconstrictor effect at a concentration of 10e-8 M using partially depolarized isolated rings from rabbit.; assay type: functional
# Oryctolagus cuniculus [4] = organism: Oryctolagus cuniculus; assay: Vasoconstrictor effect at a concentration of 3 x 10e-9 M using partially depolarized isolated rings from rabbit.; assay type: functional
# Oryctolagus cuniculus [5] = organism: Oryctolagus cuniculus; assay: Vasoconstrictor effect at a concentration of 10e-8 M using nondepolarized isolated rings from rabbit.; assay type: functional
# Oryctolagus cuniculus [6] = organism: Oryctolagus cuniculus; assay: Vasoconstrictor effect at a concentration of 10e-7 M using nondepolarized isolated rings from rabbit.; assay type: functional
# Oryctolagus cuniculus [7] = organism: Oryctolagus cuniculus; assay: Vasoconstrictor effect at a concentration of 3 x 10e-8 M using partially depolarized isolated rings from rabbit.; assay type: functional
# Oryctolagus cuniculus [8] = organism: Oryctolagus cuniculus; assay: Vasoconstrictor effect at a concentration of 10e-9 M using partially depolarized isolated rings from rabbit.; assay type: functional
# Oryctolagus cuniculus [9] = organism: Oryctolagus cuniculus; assay: Vasoconstrictor effect at a concentration of 10e-5 M using partially depolarized isolated rings from rabbit.; assay type: functional
# Oryctolagus cuniculus [10] = organism: Oryctolagus cuniculus; assay: Vasoconstrictor effect at a concentration of 10e-7 M using partially depolarized isolated rings from rabbit.; assay type: functional
# Oryctolagus cuniculus [11] = organism: Oryctolagus cuniculus; assay: Vasoconstrictor effect at a concentration of 3 x 10e-9 M using nondepolarized isolated rings from rabbit.; assay type: functional
# Oryctolagus cuniculus [12] = organism: Oryctolagus cuniculus; assay: Vasoconstrictor effect at a concentration of 10e-6 M using nondepolarized isolated rings from rabbit.; assay type: functional
# Oryctolagus cuniculus [13] = organism: Oryctolagus cuniculus; assay: Vasoconstrictor effect at a concentration of 10e-6 M using partially depolarized isolated rings from rabbit.; assay type: functional
# Oryctolagus cuniculus [14] = organism: Oryctolagus cuniculus; assay: Vasoconstrictor effect at a concentration of 3 x 10e-8 M using nondepolarized isolated rings from rabbit.; assay type: functional
# Oryctolagus cuniculus [15] = organism: Oryctolagus cuniculus; assay: Vasorelaxant effect at a concentration of 10e-7 M on rabbit aortic rings previously contracted with 1.0 uM Norepinephrine.; assay type: functional, Aorta; set-up: unit not given here
# How it was run: (§1)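 Rabbit aortic rings precontracted with 50 mM KCl or 1.0 μM norepinephrine, then exposed to increasing concentrations of test agent. Relaxation recorded at each concentration.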
# Oryctolagus cuniculus [16] = organism: Oryctolagus cuniculus; assay: Vasoconstrictor effect at a concentration of 10e-8 M in presence of nondepolarized isolated rings from rabbits.; assay type: functional
# Oryctolagus cuniculus [17] = organism: Oryctolagus cuniculus; assay: Vasoconstrictor effect at a concentration of 10e-9 M in presence of partially depolarized isolated rings from rabbits.; assay type: functional
# Rattus norvegicus [18] = organism: Rattus norvegicus; assay: Cardiovascular activity in isolated rat heart, concentration producing 25% increase in CF (cardiac flow).; assay type: functional
# How it was run: (§2)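 Isolated Langendorff-perfused rat heart. Coronary flow (CF), LV +dP/dtmax and heart rate recorded during exposure to test agent. Value is the concentration giving a 25% rise in CF or in LV +dP/dtmax, mean ± SE. At least two hearts per compound.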
# Oryctolagus cuniculus [19] = organism: Oryctolagus cuniculus; assay: Vasoconstrictor effect at a concentration of 10e-9 M in presence of nondepolarized isolated rings from rabbits.; assay type: functional
# Oryctolagus cuniculus [20] = organism: Oryctolagus cuniculus; assay: Vasorelaxant effect at a concentration of 10e-6 M on rabbit aortic rings previously contracted with 1.0 uM Norepinephrine.; assay type: functional, Aorta; set-up: unit not given here; how it was run: as §1
# Oryctolagus cuniculus [21] = organism: Oryctolagus cuniculus; assay: Vasorelaxant effect at a concentration of 10e-5 M on rabbit aortic rings previously contracted with 50 mM KCl.; assay type: functional, Aorta; set-up: unit not given here; how it was run: as §1
# Oryctolagus cuniculus [22] = organism: Oryctolagus cuniculus; assay: Vasoconstrictor effect at a concentration of 10e-4 M in presence of partially depolarized isolated rings from rabbits.; assay type: functional
# Oryctolagus cuniculus [23] = organism: Oryctolagus cuniculus; assay: Vasorelaxant effect at a concentration of 10e-8 M on rabbit aortic rings previously contracted with 50 mM KCl.; assay type: functional, Aorta; how it was run: as §1
# Oryctolagus cuniculus [24] = organism: Oryctolagus cuniculus; assay: Vasoconstrictor effect at a concentration of 10e-5 M in presence of partially depolarized isolated rings from rabbits.; assay type: functional
# Oryctolagus cuniculus [25] = organism: Oryctolagus cuniculus; assay: Vasoconstrictor effect at a concentration of 10e-8 M in presence of partially depolarized isolated rings from rabbits.; assay type: functional
# Rattus norvegicus [26] = organism: Rattus norvegicus; assay: Cardiovascular activity in isolated rat heart, concentration producing 25% increase in LV + dP/dtmax.; assay type: functional; how it was run: as §2
# Oryctolagus cuniculus [27] = organism: Oryctolagus cuniculus; assay: Vasoconstrictor effect at a concentration of 10e-4 M in presence of nondepolarized isolated rings from rabbits.; assay type: functional
# Oryctolagus cuniculus [28] = organism: Oryctolagus cuniculus; assay: Vasoconstrictor effect at a concentration of 10e-5 M in presence of nondepolarized isolated rings from rabbits.; assay type: functional
# Oryctolagus cuniculus [29] = organism: Oryctolagus cuniculus; assay: Vasoconstrictor effect at a concentration of 10e-7 M in presence of nondepolarized isolated rings from rabbits.; assay type: functional
# Oryctolagus cuniculus [30] = organism: Oryctolagus cuniculus; assay: Vasorelaxant effect at a concentration of 10e-9 M on rabbit aortic rings previously contracted with 50 mM KCl.; assay type: functional, Aorta; how it was run: as §1
# Oryctolagus cuniculus [31] = organism: Oryctolagus cuniculus; assay: Vasoconstrictor effect at a concentration of 10e-6 M in presence of partially depolarized isolated rings from rabbits.; assay type: functional
# Oryctolagus cuniculus [32] = organism: Oryctolagus cuniculus; assay: Vasorelaxant effect at a concentration of 10e-6 M on rabbit aortic rings previously contracted with 50 mM KCl.; assay type: functional, Aorta; set-up: unit not given here; how it was run: as §1
# [33] = target: Voltage-gated L-type calcium channel (Rattus norvegicus, UniProt P22002+Q02485+P27732); assay: Affinity to bind dihydropyridine receptor (DHP receptor) by inhibiting the radioligand [3H]nitrendipine; assay type: protein assay
# How it was run: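 [3H]nitrendipine displacement, rat brain cortical membranes. Each compound first screened at 1000 nM; if inhibition exceeded 40%, a four- to seven-point curve with unlabeled compound was run. IC50 generally mean of two experiments, each in triplicate. ">1000 nM" means under 40% inhibition of control binding at 1000 nM.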
# Oryctolagus cuniculus [34] = organism: Oryctolagus cuniculus; assay: Vasorelaxant effect at a concentration of 10e-4 M on rabbit aortic rings previously contracted with 1.0 uM Norepinephrine.; assay type: functional, Aorta; set-up: unit not given here; how it was run: as §1
# Oryctolagus cuniculus [35] = organism: Oryctolagus cuniculus; assay: Vasorelaxant effect at a concentration of 10e-8 M on rabbit aortic rings previously contracted with 1.0 uM Norepinephrine.; assay type: functional, Aorta; how it was run: as §1
# Oryctolagus cuniculus [36] = organism: Oryctolagus cuniculus; assay: Vasoconstrictor effect at a concentration of 10e-7 M in presence of partially depolarized isolated rings from rabbits.; assay type: functional
# Oryctolagus cuniculus [37] = organism: Oryctolagus cuniculus; assay: Vasorelaxant effect at a concentration of 10e-5 M on rabbit aortic rings previously contracted with 1.0 uM Norepinephrine.; assay type: functional, Aorta; set-up: unit not given here; how it was run: as §1
# Rattus norvegicus [38] = organism: Rattus norvegicus; assay: Compound was tested for its effect on coronary vasodilator in isolated rat hearts.; assay type: functional
# How it was run: (§3)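 Coronary vasodilation and ventricular contractility measured in isolated Langendorff-perfused rat hearts. EC25 (concentration raising the parameter by 25%) given as mean ± SEM of four to six hearts.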
# Rattus norvegicus [39] = organism: Rattus norvegicus; assay: Compound was tested for its effect on ventricular contractility in isolated rat hearts.; assay type: functional, Cardiac ventricle; how it was run: as §3
# Oryctolagus cuniculus [40] = organism: Oryctolagus cuniculus; assay: Vasorelaxant effect at a concentration of 10e-4 M on rabbit aortic rings previously contracted with 50 mM KCl.; assay type: functional, Aorta; set-up: unit not given here; how it was run: as §1
# Oryctolagus cuniculus [41] = organism: Oryctolagus cuniculus; assay: Vasorelaxant effect at a concentration of 10e-9 M on rabbit aortic rings previously contracted with 1.0 uM Norepinephrine.; assay type: functional, Aorta; how it was run: as §1
# Oryctolagus cuniculus [42] = organism: Oryctolagus cuniculus; assay: Vasorelaxant effect at a concentration of 10e-7 M on rabbit aortic rings previously contracted with 50 mM KCl.; assay type: functional, Aorta; set-up: unit not given here; how it was run: as §1
smiles,measurement,setting,value
NC[C@H](O)c1ccc(O)c(O)c1 [NOREPINEPHRINE],Vasoconstriction effect,Oryctolagus cuniculus [1],151.3
same,Vasoconstriction effect,Oryctolagus cuniculus [2],0
same,Vasoconstriction effect,Oryctolagus cuniculus [3],46.2
same,Vasoconstriction effect,Oryctolagus cuniculus [4],18.2
same,Vasoconstriction effect,Oryctolagus cuniculus [5],22.2
same,Vasoconstriction effect,Oryctolagus cuniculus [6],80.2
same,Vasoconstriction effect,Oryctolagus cuniculus [7],63.4
same,Vasoconstriction effect,Oryctolagus cuniculus [8],7.8
same,Vasoconstriction effect,Oryctolagus cuniculus [9],137.2
same,Vasoconstriction effect,Oryctolagus cuniculus [10],84.4
same,Vasoconstriction effect,Oryctolagus cuniculus [11],0
same,Vasoconstriction effect,Oryctolagus cuniculus [12],112.6
same,Vasoconstriction effect,Oryctolagus cuniculus [13],106.3
same,Vasoconstriction effect,Oryctolagus cuniculus [14],49.1
CCOC(=O)C1=C(CS(=O)(=O)c2ccncc2)NC(C)=C(C#N)C1c1ccccc1C(F)(F)F (stereo in doubt; 54),Vasorelaxant effect,Oryctolagus cuniculus [15],-1.8
same,Vasoconstriction effect,Oryctolagus cuniculus [16],0
same,Vasoconstriction effect,Oryctolagus cuniculus [17],3.3
same,EC25,Rattus norvegicus [18],0.29 µM
same,Vasoconstriction effect,Oryctolagus cuniculus [19],0
same,Vasorelaxant effect,Oryctolagus cuniculus [20],-2.3
same,Vasorelaxant effect,Oryctolagus cuniculus [21],53.8
same,Vasoconstriction effect,Oryctolagus cuniculus [22],0
same,Vasorelaxant effect,Oryctolagus cuniculus [23],-8.6
same,Vasoconstriction effect,Oryctolagus cuniculus [24],0
same,Vasoconstriction effect,Oryctolagus cuniculus [25],4.5
same,EC25,Rattus norvegicus [26],0.47 µM
same,Vasoconstriction effect,Oryctolagus cuniculus [27],0
same,Vasoconstriction effect,Oryctolagus cuniculus [28],0
same,Vasoconstriction effect,Oryctolagus cuniculus [29],0
same,Vasorelaxant effect,Oryctolagus cuniculus [30],-4.8
same,Vasoconstriction effect,Oryctolagus cuniculus [31],2.4
same,Vasorelaxant effect,Oryctolagus cuniculus [32],6.2
same,IC50,[33],271 nM
same,Vasorelaxant effect,Oryctolagus cuniculus [34],4.2
same,Vasorelaxant effect,Oryctolagus cuniculus [35],-1.4
same,Vasoconstriction effect,Oryctolagus cuniculus [36],5
same,Vasorelaxant effect,Oryctolagus cuniculus [37],0.7
same,EC25,Rattus norvegicus [38],0.284 µM
same,EC25,Rattus norvegicus [39],0.535 µM
same,Vasorelaxant effect,Oryctolagus cuniculus [40],88.9
same,Vasorelaxant effect,Oryctolagus cuniculus [41],-0.9
same,Vasorelaxant effect,Oryctolagus cuniculus [42],-9.1
